# Bioassay records (PubChem BioAssay)
# E-sel inducer: E-selectin induction in HUVECs, primary screen, imaging, HUVEC, immunofluorescence imaging, single point; activation, % at 7.58 µM; 0.37% of 260,000 active; P16581; normalized: neutral wells 0, TNF-alpha wells 100;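 active = mean E-selectin-positive cell signal at least 10% of the positive control, reached in at least 60% of replicates, without over 20% cell loss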
# Target sequence (P16581 whole entry, looked up): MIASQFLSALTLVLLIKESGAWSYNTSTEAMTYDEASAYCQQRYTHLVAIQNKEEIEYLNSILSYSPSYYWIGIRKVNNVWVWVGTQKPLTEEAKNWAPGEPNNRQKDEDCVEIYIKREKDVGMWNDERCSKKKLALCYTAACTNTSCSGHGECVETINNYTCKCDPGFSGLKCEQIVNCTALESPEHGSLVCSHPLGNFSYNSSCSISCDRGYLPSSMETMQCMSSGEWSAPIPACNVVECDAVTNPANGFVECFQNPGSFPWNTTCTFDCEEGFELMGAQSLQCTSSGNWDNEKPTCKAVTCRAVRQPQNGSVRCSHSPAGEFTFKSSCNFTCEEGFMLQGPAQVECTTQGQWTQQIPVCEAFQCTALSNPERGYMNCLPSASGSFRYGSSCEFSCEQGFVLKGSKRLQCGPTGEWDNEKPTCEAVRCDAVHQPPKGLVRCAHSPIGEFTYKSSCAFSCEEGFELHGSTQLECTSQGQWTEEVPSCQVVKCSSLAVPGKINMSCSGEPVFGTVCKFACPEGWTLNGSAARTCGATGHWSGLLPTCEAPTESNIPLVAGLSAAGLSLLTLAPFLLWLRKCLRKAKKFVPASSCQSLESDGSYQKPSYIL
#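 Test system – human umbilical vein endothelial cells (HUVEC), E-selectin induction · Input – 3,000 HUVEC seeded per well · Buffer or medium – EGM-2, gelatin · Compound dosing – single-point compound dose · Detection – immunofluorescence imaging · Measure – percent E-selectin-positive cells · Controls – TNF-alpha high, DMSO low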
# Xi reactivation: activators of inactive X chromosome reactivation, primary screen, imaging, XiGFP fibroblasts, GFP high-content imaging, set 2. XiGFP mouse fibroblasts, % GFP-positive cells imaging, 3 d; cells co-treated with 5-aza-dC sensitizer; scaled so ellipticine positive control = 100%. activation, % at 7.58 µM. 0.055% of 360,000 active. AID 743238, 2013;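 active = mean normalized replicate activation at least 10% and every replicate at or above 10%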
#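 System: SV40-immortalized XiGFP fibroblast cells, line 68-5-11 / Incubation: 3-day compound exposure, then 15 min fixation at room temperature / Compound: single concentration per compound, delivered by pin transfer / Buffer or medium: DMEM plus 5-aza-dC sensitizer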
# Numbers stand for hits; . = inactive; / = no result shown. The sample as a whole holds a higher share of hits than the screen did.
SMILES,E-sel inducer,Xi reactivation
CCCC#Cc1ccc2c(c1)O[C@H](CN(C)C(=O)C1CCC1)[C@H](C)CN([C@@H](C)CO)S2(=O)=O,.,.
CCOC(=O)[C@]12CCCC=C1N(CCC1=CCCCC1)C(=O)[C@H](CC(=O)NCCc1ccccc1OC)C2,.,.
C[C@@H]1CN([C@@H](C)CO)C(=O)c2cc(NS(C)(=O)=O)ccc2O[C@H]1CN(C)C(=O)Nc1ccc2c(c1)OCO2,.,.
CC(=O)OCCCNc1cc(Sc2ccc(C)cc2)c2nonc2c1[N+](=O)[O-],/,.
CC(=O)c1cccc(NC(=O)C2=CC(c3ccco3)=NS(=O)(=O)N2C)c1,/,.
C[C@@H]1CN([C@H](C)CO)C(=O)Cc2cc(NC(=O)Nc3ccc(F)cc3)ccc2O[C@H]1CN(C)S(=O)(=O)c1ccccc1,.,.
Fc1cccc(-c2ccc(C3[C@H]4CNC[C@@H]3N4Cc3cncnc3)cc2)c1 (stereo partly drawn),.,.
CCS(=O)(=O)Nc1ccc2c(c1)C(=O)N(C)C[C@H](OC)[C@@H](C)CN(CC1CCCC1)[C@@H](C)CO2,.,.
C[C@@H]1CCCCO[C@H](CN(C)C(=O)CCC(F)(F)F)[C@H](C)CN([C@@H](C)CO)C(=O)c2cc(NC(=O)CCCN(C)C)ccc2O1,.,.
C/C(=N\Nc1ncnc2sc(C)c(C)c12)c1ccccn1,/,84.8
CC(C)NC(=O)Nc1cccc2c1O[C@@H](CN(C)Cc1ccc(Cl)c(Cl)c1)[C@H](C)CN([C@@H](C)CO)C2=O,.,.
CCC(CC)NC(=O)Nc1ccc(F)c(Cl)c1,27,.
C[C@@H]1CN([C@@H](C)CO)C(=O)c2cccc(NC(=O)c3cnccn3)c2O[C@@H]1CN(C)C(=O)Nc1ccc(C(F)(F)F)cc1,/,.
CCC(=O)Nc1ccc2c(c1)OC[C@H](C)N(C(=O)c1cnccn1)C[C@H](C)[C@H](OC)CN(C)C2=O,.,.
O=C1c2cccc3cccc(c23)C(=O)N1Cc1cccnc1,/,.
CC(=O)Nc1ccc(S(=O)(=O)NNc2cccc(C)c2)cc1,57,.
CC[C@@H]1CC=CC[C@@H](C)Oc2ccccc2C(=O)N(C)[C@@H](C(C)C)C(=O)N1 (mixture of isomers),/,.
COc1ccccc1N(CC(=O)NCCSc1ccccn1)S(=O)(=O)c1ccccc1,37,.
CCN1/C(=C\c2ccc3cc(C)ccc3[n+]2CC)Sc2cc(C)c(C)cc21,/,77
O=C(Cc1cccnc1)N1[C@H](CO)[C@H]2c3ccccc3NC[C@H]21,.,.
CO[C@H]1CN(C)C(=O)c2cc(NC(=O)Nc3cccc(F)c3)ccc2OC[C@H](C)N(C(=O)Nc2c(C)noc2C)C[C@@H]1C,.,.
CC(C)NC(=O)Nc1ccc2c(c1)CC(=O)N([C@@H](C)CO)C[C@@H](C)[C@@H](CN(C)Cc1ccc(Oc3ccccc3)cc1)O2,.,.
CC(C)NC(=O)Nc1ccc2c(c1)C(=O)N([C@H](C)CO)C[C@H](C)[C@@H](CN(C)Cc1ccc(C(F)(F)F)cc1)O2,.,.
C[C@@H]1CN([C@@H](C)CO)C(=O)Cc2cc(NC(=O)C3CCCCC3)ccc2O[C@H]1CN(C)C,.,.
O=C(C1=NN[C@@H]2C(=O)N(c3ccccc3C(F)(F)F)C(=O)[C@H]12)c1cnccn1,27,.
SMILES,E-sel inducer,Xi reactivation
CC(=O)OCCNc1cc(Sc2nc3ccccc3[nH]2)c2nonc2c1[N+](=O)[O-],/,17
O=C1c2cccc3c([N+](=O)[O-])ccc(c23)C(=O)N1O,.,17
C[C@@H]1CN([C@H](C)CO)C(=O)c2cc(NC(=O)NC3CCCCC3)ccc2O[C@@H](C)CCCCO[C@@H]1CN(C)CC1CCCCC1,.,.
C[C@@H]1CN([C@H](C)CO)C(=O)c2cccc(NC(=O)c3ccncc3)c2O[C@@H]1CN(C)Cc1ccc(C(=O)Nc2ccccc2N)cc1,57.8,.
CN(C(=O)COC(=O)COc1ccc2ccccc2c1)c1ccccc1,.,.
Cc1noc(C)c1NC(=O)Nc1ccc2c(c1)CC(=O)N([C@H](C)CO)C[C@H](C)[C@H](CN(C)S(=O)(=O)c1ccccc1)O2,47,.
CC(=O)Oc1ccc(C2=Cc3ccc(OC(C)=O)cc3OC2C)cc1 (stereo not drawn),118,.
C[C@@H]1CN([C@H](C)CO)C(=O)c2cc(-c3ccccc3F)cnc2O[C@@H]1CN(C)C(=O)c1ccccn1,.,.
N#C[C@H]1[C@@H](c2ccccc2C2=CCCCC2)[C@@H](CO)N1C(=O)c1cccc(F)c1,.,.
C[C@@H]1CN([C@H](C)CO)C(=O)c2cc(C3=CCCC3)cnc2O[C@H]1CN(C)Cc1cccnc1,.,.
COc1ccc(S(=O)(=O)Nc2ccc3c(c2)C(=O)N([C@H](C)CO)C[C@H](C)[C@@H](CN(C)C(=O)Nc2cccc4ccccc24)O3)cc1,64.4,.
